Consider 33 molecules from ChEMBL document CHEMBL4406888, “Synthesis of analogs of the Gwt1 inhibitor manogepix (APX001A) and in vitro evaluation against Cryptococcus spp” (Bioorg Med Chem Lett, 2019).

SMILES strings stand for the structures. In brackets after ≈: the same amount, converted by molar mass. Where only a bound is given, the exact number is not on record here.

Data set [1] is described as follows: Half life in human liver microsomes at 1 uM preincubated for 5 mins followed by NADPH addition and measured for 45 mins by LC/MS analysis. Format: ADME, Microsome. The conditions noted are these: for t1/2: microsomes, 0.75 h, 1 µM.
The test system of a further data set is Cryptococcus neoformans. Put plainly: Antifungal activity against Cryptococcus neoformans incubated for 72 hrs by broth micro dilution method. Format: functional.
The next data set deals with Cryptococcus gattii. The data set can be described thus: Antifungal activity against Cryptococcus gattii incubated for 72 hrs by broth micro dilution method. Format: functional.
For data set [2], the target named is T1, PIGW (glucosaminyl-phosphatidylinositol-acyltransferase) (Homo sapiens, UniProt Q7Z7B1).
T1 sequence (Q7Z7B1 whole entry): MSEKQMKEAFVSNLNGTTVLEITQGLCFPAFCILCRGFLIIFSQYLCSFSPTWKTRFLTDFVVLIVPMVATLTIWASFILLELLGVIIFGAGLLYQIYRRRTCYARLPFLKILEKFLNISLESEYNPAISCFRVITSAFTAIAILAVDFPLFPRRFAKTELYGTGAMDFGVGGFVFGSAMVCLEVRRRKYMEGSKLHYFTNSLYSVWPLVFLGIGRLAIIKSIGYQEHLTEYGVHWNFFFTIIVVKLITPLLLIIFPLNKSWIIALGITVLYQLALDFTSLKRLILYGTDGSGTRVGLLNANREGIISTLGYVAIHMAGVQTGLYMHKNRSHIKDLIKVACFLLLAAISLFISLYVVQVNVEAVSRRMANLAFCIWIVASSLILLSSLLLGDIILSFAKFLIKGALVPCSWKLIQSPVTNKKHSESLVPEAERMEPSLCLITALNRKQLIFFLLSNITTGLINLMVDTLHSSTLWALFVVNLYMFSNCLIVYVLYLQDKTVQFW
Put plainly: Inhibition of human PIGW expressed in Saccharomyces cerevisiae at 16 uM by spectrophotometric analysis relative to control. The note with it: Saccharomyces cerevisiae expressing human PIGW.

For data set [3], the target named is T2, GPI-anchored wall transfer protein 1 (Candida albicans (strain SC5314 / ATCC MYA-2876) (Yeast)) (UniProt Q873N2).
T2 sequence (whole entry): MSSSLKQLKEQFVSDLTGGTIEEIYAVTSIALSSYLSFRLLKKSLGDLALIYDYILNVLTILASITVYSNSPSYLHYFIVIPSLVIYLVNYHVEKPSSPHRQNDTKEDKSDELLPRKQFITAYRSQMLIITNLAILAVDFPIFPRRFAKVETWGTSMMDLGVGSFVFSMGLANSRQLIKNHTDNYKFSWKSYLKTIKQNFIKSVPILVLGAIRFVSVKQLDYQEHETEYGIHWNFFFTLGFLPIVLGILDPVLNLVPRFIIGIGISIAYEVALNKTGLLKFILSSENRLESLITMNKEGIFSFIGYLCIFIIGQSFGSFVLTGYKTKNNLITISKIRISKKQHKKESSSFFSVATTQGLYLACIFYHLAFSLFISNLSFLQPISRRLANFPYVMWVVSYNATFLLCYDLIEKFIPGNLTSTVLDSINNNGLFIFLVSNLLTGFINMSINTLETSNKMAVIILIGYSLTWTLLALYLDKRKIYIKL
Put plainly: Antifungal activity against Candida albicans GWT1 expressed in Saccharomyces cerevisiae assessed as overexpression ratio. The gist of the method:
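MICs measured against S. cerevisiae strains expressing high and low levels of Gwt1. The value is the ratio of the two strains' MICs.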

The test system of another data set is HepG2. The data set can be described thus: Cytotoxicity against human HepG2 cells assessed as reduction in cell viability at 3 uM by CellTiter-Glo luminescent cell viability assay relative to control. In kind it is cell-based. The note with it: hepg2, 3 µM.

In data set [1] (liver microsomes), `O=C(c1ccc(F)cc1)C1CCN(CCn2c(=O)[nH]c3ccccc3c2=O)CC1` [KETANSERIN] had a half-life at 1 µM of 40.8 min.

For the molecule `Nc1ncccc1-c1cc(Cc2ccc(CNCc3ccn[nH]3)cc2)no1`, the MIC with Cryptococcus neoformans and in the data set with Cryptococcus gattii was > 4 µg/mL in each case.

Turning to `Nc1ncccc1-c1cc(Cc2ccc(COc3ccccc3)cc2)no1`, the values for the MIC against Cryptococcus neoformans and in the data set on Cryptococcus gattii were 0.125 µg/mL (≈ 0.35 µM) and 0.063 µg/mL (≈ 0.176 µM), respectively.

For `Nc1ncccc1-c1cc(Cc2ccnc(OCc3cccc(F)c3)c2)no1`, the MIC in the data set on Cryptococcus neoformans and with Cryptococcus gattii was 0.031 µg/mL (≈ 0.0824 µM) each time.

With `Nc1ncccc1-c1cc(Cc2ccc(OCc3ccncc3)nc2)no1`, the MIC with Cryptococcus neoformans and against Cryptococcus gattii was 0.008 µg/mL (≈ 0.0223 µM) each time. In data set [1], this molecule showed a t1/2 of 20.3 min.

On to `Nc1ncccc1-c1cc(Cc2ccc(OCc3ccccc3)cc2)no1`, for which the MIC in the data set with Cryptococcus neoformans and in the data set on Cryptococcus gattii was 0.031 µg/mL (≈ 0.0867 µM) in each case.

Regarding `Nc1ncccc1-c1cc(Cc2ccc(Nc3ccccc3F)nc2)no1`, the MIC in the data set on Cryptococcus neoformans and against Cryptococcus gattii was 0.016 µg/mL (≈ 0.0443 µM) in each case. This molecule came in with a t1/2 in data set [1] of 37.1 min.

`Nc1ncccc1-c1cc(Cc2ccc(OCc3ccccc3F)nc2)no1`: the MIC against Cryptococcus neoformans and against Cryptococcus gattii was 0.031 µg/mL (≈ 0.0824 µM) throughout.

With `Nc1ncccc1-c1cc(Cc2ccc(Oc3cccc(F)c3)nc2)no1`, at 16 µM the inhibition in data set [2] was 0%. Also, the MIC turned out to be 0.008 µg/mL (≈ 0.0221 µM) with Cryptococcus neoformans and 0.016 µg/mL (≈ 0.0442 µM) in the data set on Cryptococcus gattii. Also, in data set [1], the t1/2 is on record as 93.9 min. In data set [3], the Ratio was found to be 8. The “Cell viability (% of control)” value with HepG2 stood at 102%.

Turning to `Nc1ncccc1-c1cc(Cc2ccc(Cc3cccc(F)n3)cc2)no1`, the results for the MIC in the data set with Cryptococcus neoformans and in the data set with Cryptococcus gattii were 0.031 µg/mL (≈ 0.086 µM) and 0.016 µg/mL (≈ 0.0444 µM), respectively.

For the molecule `Nc1ncccc1-c1cc(Cc2ccc(OCCc3cccc(F)c3)nc2)no1`, the MIC against Cryptococcus neoformans and against Cryptococcus gattii was 0.063 µg/mL (≈ 0.161 µM) each time.

For `Nc1ncccc1-c1cc(Cc2ccc(Oc3ccccc3F)nc2)no1`, the results for the MIC against Cryptococcus neoformans and in the data set on Cryptococcus gattii were 0.016 µg/mL (≈ 0.0442 µM) and 0.031 µg/mL (≈ 0.0855 µM), respectively.

`Nc1ncccc1-c1cc(Cc2ccc(OCc3cccc(Cl)c3)nc2)no1` had an inhibition at 16 µM in data set [2] of 80%. Besides, the MIC in the data set on Cryptococcus neoformans and in the data set on Cryptococcus gattii was 0.016 µg/mL (≈ 0.0407 µM) each time. In data set [3], the Ratio was determined as 4. Besides, the “Cell viability (% of control)” value with HepG2 came to 98%.

Turning to `Nc1ncccc1-c1cc(Cc2ccc(OCc3cccc(F)c3)nc2)no1`, 16 µM produced 5% inhibition in data set [2]. Besides, the MIC in the data set with Cryptococcus neoformans and against Cryptococcus gattii was 0.016 µg/mL (≈ 0.0425 µM) in each case. The t1/2 in data set [1] is on record as 62.3 min. The Ratio in data set [3] turned out to be 8. For the same molecule, the “Cell viability (% of control)” value in the data set on HepG2 came out at 97%.

Consider `Nc1ncccc1-c1cc(Cc2ccc(OCc3ccoc3)nc2)no1`, for which the minimal inhibitory concentration (MIC) in the data set on Cryptococcus neoformans turned out to be 0.016 µg/mL (≈ 0.0459 µM); with Cryptococcus gattii it was 0.031 µg/mL (≈ 0.089 µM).

For the molecule `Nc1ncccc1-c1cc(Cc2ccc(OCc3ccncc3)cc2)no1`, the MIC against Cryptococcus neoformans is 0.016 µg/mL (≈ 0.0446 µM); against Cryptococcus gattii, 0.008 µg/mL (≈ 0.0223 µM). In addition, the t1/2 in data set [1] is listed as 17.3 min.

With `Nc1ncccc1-c1cc(Cc2ccc(OCC3CCC3)nc2)no1`, the MIC was 0.016 µg/mL (≈ 0.0476 µM) against Cryptococcus neoformans and 0.008 µg/mL (≈ 0.0238 µM) against Cryptococcus gattii. In data set [1], the t1/2 was found to be 4.65 min.

For the molecule `Nc1ncccc1-c1cc(Cc2ccc(OCCc3ccccc3F)nc2)no1`, the minimal inhibitory concentration (MIC) in the data set on Cryptococcus neoformans and against Cryptococcus gattii was 0.031 µg/mL (≈ 0.0794 µM) in each case.

For `Nc1ncccc1-c1cc(Cc2ccc(CNc3cccc(F)n3)cc2)no1`, the MIC against Cryptococcus neoformans and against Cryptococcus gattii was 0.25 µg/mL (≈ 0.666 µM) throughout.

Consider `Nc1ncccc1-c1cc(Cc2ccc(OCC3CC3)nc2)no1`, for which the figures for the MIC against Cryptococcus neoformans and in the data set with Cryptococcus gattii were 0.031 µg/mL (≈ 0.0962 µM) and 0.016 µg/mL (≈ 0.0496 µM), respectively.

In the case of `Nc1ncccc1-c1cc(Cc2ccc(Oc3ccccn3)cc2)no1`, the figures for the MIC against Cryptococcus neoformans and in the data set with Cryptococcus gattii were 0.016 µg/mL (≈ 0.0465 µM) and 0.008 µg/mL (≈ 0.0232 µM), respectively. The same molecule showed a t1/2 in data set [1] of 61.5 min. In the data set with HepG2, the “Cell viability (% of control)” value is 77%.

`Nc1ncccc1-c1cc(Cc2ccc(Cc3ccc(F)o3)cc2)no1`: the MIC against Cryptococcus neoformans and against Cryptococcus gattii was 0.016 µg/mL (≈ 0.0458 µM) in each case. Also, the t1/2 in data set [1] is 14.4 min.

Consider `Cc1nccc(NCc2ccc(Cc3cc(-c4cccnc4N)on3)cc2)n1`, for which the MIC against Cryptococcus neoformans and with Cryptococcus gattii was > 4 µg/mL each time.

With `Nc1ncccc1-c1cc(Cc2ccc(Cc3ccccc3)cc2)no1`, the MIC was 0.031 µg/mL (≈ 0.0908 µM) with Cryptococcus neoformans and 0.008 µg/mL (≈ 0.0234 µM) against Cryptococcus gattii.

On to `Cc1occc1COc1ccc(Cc2cc(-c3cccnc3N)on2)cn1`, for which the MIC with Cryptococcus neoformans and against Cryptococcus gattii was 2 µg/mL (≈ 5.52 µM) each time.

Consider `Nc1ncccc1-c1cc(Cc2ccc(CCc3ccccc3)cc2)no1`, for which the minimal inhibitory concentration (MIC) in the data set with Cryptococcus neoformans and against Cryptococcus gattii was 0.5 µg/mL (≈ 1.41 µM) in each case.

Regarding `Nc1ncccc1-c1cc(Cc2ccc(CNc3ccccc3)cc2)no1`, the MIC was 0.125 µg/mL (≈ 0.351 µM) against Cryptococcus neoformans and 0.063 µg/mL (≈ 0.177 µM) against Cryptococcus gattii.

As to `CC(Oc1ccc(Cc2cc(-c3cccnc3N)on2)cn1)c1ccccc1F` (configuration not stated), the MIC in the data set with Cryptococcus neoformans amounted to 0.25 µg/mL (≈ 0.64 µM); in the data set with Cryptococcus gattii it was 0.5 µg/mL (≈ 1.28 µM).

In the case of `Nc1ncccc1-c1cc(Cc2ccc(Oc3cccc(F)n3)cc2)no1`, in data set [2], testing at 16 µM gave an inhibition of 0%. For the same molecule, the MIC in the data set on Cryptococcus neoformans stood at 0.008 µg/mL (≈ 0.0221 µM); against Cryptococcus gattii, 0.004 µg/mL (≈ 0.011 µM). For the same molecule, the t1/2 in data set [1] was 43 min. For the same molecule, the Ratio in data set [3] was found to be 16. Besides, the “Cell viability (% of control)” value in the data set with HepG2 was found to be 93%.

For `Nc1ncccc1-c1cc(Cc2ccc(Cc3ccco3)cc2)no1`, the MIC against Cryptococcus neoformans and with Cryptococcus gattii was 0.016 µg/mL (≈ 0.0483 µM) each time. The same molecule had a t1/2 in data set [1] of 3.15 min.

In the case of `Nc1ncccc1-c1cc(Cc2ccnc(OCCc3cccc(F)c3)c2)no1`, the MIC against Cryptococcus neoformans came to 0.5 µg/mL (≈ 1.28 µM); in the data set with Cryptococcus gattii, 1 µg/mL (≈ 2.56 µM).

As for `Nc1ncccc1-c1cc(Cc2ccc(COc3ccccn3)cc2)no1` [MANOGEPIX], the inhibition at 16 µM in data set [2] came out at 0%. Also, the MIC amounted to 0.25 µg/mL (≈ 0.698 µM) in the data set on Cryptococcus neoformans and 0.125 µg/mL (≈ 0.349 µM) against Cryptococcus gattii. The molecule also gave a t1/2 in data set [1] of 49.9 min. The Ratio in data set [3] turned out to be 8. In addition, the “Cell viability (% of control)” value with HepG2 stood at 98%.

`Nc1ncccc1-c1cc(Cc2ccc(Cn3cccn3)cc2)no1`: the MIC was determined as 0.25 µg/mL (≈ 0.754 µM) in the data set on Cryptococcus neoformans and 0.063 µg/mL (≈ 0.19 µM) against Cryptococcus gattii.
